Assay results from ChEMBL document CHEMBL1125712 (J Med Chem, 1991).
Calls of active or inactive are those of the source. The rule behind the calls is not given here.

Legend:
[1] = biological target: T1, Aldo-keto reductase family 1 member B1 (Homo sapiens, UniProt P15121); experiment: Compound was evaluated for its ability to inhibit the aldose reductase isolated from human placentae; Inactive at 10E-4 M
Rattus norvegicus [2] = experiment: Compound was evaluated in vivo for the inhibition of sorbitol accumulation administered orally at a dose of 0.25 mg/kg.; type: functional; details: route oral
Rattus norvegicus [3] = experiment: Compound was evaluated for the ED50(chronic) in male Sprague-Dawley rats(n=5) treated with streptozotocin (85 mg/kg intravenously).; details: oral
[4] = Partition coefficient (logP); type: physicochemical; details: octanol/water
[5] = Compound was evaluated for the partition coefficient (octanol/pH 7.4 buffer); type: physicochemical
Method in brief: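 Partition measured between n-octanol and pH 7.4 buffer.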

[6] = Compound was evaluated for the apparent pKa (dioxane/water) in the ratio 1:1; type: physicochemical; details: dioxane/water 1:1
[7] = Compound was evaluated for the apparent pKa (dioxane/water) the ratio 2:1; type: physicochemical; details: dioxane/water 2:1
[8] = biological target: T2, Aldo-keto reductase family 1 member B1 (Rattus norvegicus, UniProt P07943); experiment: Compound was tested for the inhibition of the rat lens aldose reductase using the substrate as glucose.
Rattus norvegicus [9] = experiment: Compound was evaluated for the ED50(acute) in male Sprague-Dawley rats(n=4) treated with streptozotocin (85 mg/kg intravenously).; type: functional
Method in brief: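 Streptozotocin-diabetic rats (85 mg/kg iv) dosed by oral gavage, aqueous suspension or solution, at 4, 7 and 24 h. Killed at 27 h. […] ED50 from log linear regression.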

Rattus norvegicus [10] = species on record: Rattus norvegicus; experiment: Compound was tested for the inhibition of sorbitol accumulation in washed rat erythrocytes.
[11] = biological target: T2, Aldo-keto reductase family 1 member B1; experiment: Compound was tested for the inhibition of the rat lens aldose reductase using the substrate as glyceraldehyde
Rattus norvegicus [12] = experiment: Compound was evaluated for the ED50(chronic) in male Sprague-Dawley rats(n=5) treated with streptozotocin (85 mg/kg intravenously).; details: oral; remark: listed apart in the source
[13] = biological target: T1, Aldo-keto reductase family 1 member B1; experiment: Inhibition of aldose reductase (aldo-keto reductase, AKR1B1) isolated from human placenta.
Rattus norvegicus [14] = experiment: Compound was evaluated in vivo for the inhibition of sorbitol accumulation administered orally at a dose of 5 mg/kg; Not significant; type: functional, organism-based; design: dose 5 mg/kg
[15] = test system: aldose reductase (Rattus norvegicus); experiment: In vivo inhibition of sorbitol accumulation in the rat following 10 mg/kg p.o. administration.; details: at 10 mg/kg
Homo sapiens = species on record: Homo sapiens; experiment: Compound was tested for the inhibition of sorbitol accumulation in washed human erythrocytes.; type: functional
[16] = Compound was evaluated for the apparent pKa (dioxane/water)the ratio 2:1; type: physicochemical; details: dioxane/water 2:1
Rattus norvegicus [17] = experiment: Compound was evaluated in vivo for the inhibition of sorbitol accumulation administered orally at a dose of 5 mg/kg.; type: functional; details: route oral

Compound	logP [4]	logD [5]	pKa [6]	pKa [7]	IC50 [13] [nM]	ED50 (Rattus norvegicus [3]) [mg/kg]	ED50 (Rattus norvegicus [9]; iv) [mg/kg]	ED50 (Rattus norvegicus [12]) [mg/kg]	other results
CN1C(C(=O)Nc2nccs2)=C(O)c2ccccc2S1(=O)=O [SUDOXICAM]									IC50 [1]: Not Active
O=C1NC(=O)[C@@]2(CCOc3ccc(F)cc32)N1 [SORBINIL]						0.8			inhibition in vivo at 0.25 mg/kg (Rattus norvegicus [2]): 40.1%
O=C(O)Cc1nn(Cc2nc3cc(C(F)(F)F)ccc3s2)c(=O)c2ccccc12 [ZOPOLRESTAT]	3.43	0.55	5.46	6.38			3.6	2	IC50 [8]: 10 nM; IC50 (Rattus norvegicus [10]): 220 nM; IC50 [11]: 41 nM
O=C(O)Cc1nn(Cc2nc3cc(F)cc(F)c3s2)c(=O)c2ccccc12	3.01	0.05	5.47	6.38	6.3	4			ED50 (Rattus norvegicus [9]; oral): 3.2 mg/kg; inhibition [15]: 80%
COc1ccc2c(C(=S)N(C)CC(=O)O)cccc2c1C(F)(F)F [TOLRESTAT]						26			IC50 (Homo sapiens): 15 nM

Second part, led by results:

logP [4]	logD [5]	pKa [6]	pKa [7]	IC50 [13] [nM]	Compound	ED50 (Rattus norvegicus [3]) [mg/kg]	ED50 (Rattus norvegicus [9]; iv) [mg/kg]	ED50 (Rattus norvegicus [12]) [mg/kg]	other results
				110	CC(C)c1ccc2c(CC(=O)O)nn(Cc3nc4ccccc4s3)c(=O)c2c1				inhibition (Rattus norvegicus [14]): inactive
3.35				3.1	O=C(O)Cc1nn(Cc2nc3cc(Br)ccc3s2)c(=O)c2ccccc12		5.6	4.9	pKa [16]: 6.35
2.42	-0.3	5.49	6.35	6.9	O=C(O)Cc1nn(Cc2nc3cc(F)ccc3s2)c(=O)c2ccccc12		5.3	5.3	inhibition in vivo at 5 mg/kg (Rattus norvegicus [17]): 60%
